# Source: ChEMBL document CHEMBL1130411, “The practical synthesis of a methylenebisphosphonate analogue of benzamide adenine dinucleotide: inhibition of human inosine monophosphate dehydrogenase (type I and II)” (J Med Chem, 1997)
# Columns and labels:
# K562 [1] = assay: Inhibition of growth in human erythroleukemia K-562 cells (% of untreated control); type: functional
# Procedure, shortened: (§1)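 K562 cells in RPMI 1640 with 10% heat-inactivated calf serum, glutamine, penicillin/streptomycin; seeded at 5 × 10³ per mL, compound (with or without 30 µM guanosine) added at start. After 5 days, MTT added, 3 h at 37 °C; formazan dissolved in acidified 2-propanol, absorbance 550 nm. Triplicate points; IC50 for 50% growth inhibition averaged over four experiments.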
# K562 [2] = assay: Differentiation of K-562 cells at 3.8 uM with out coadministration of guanosine; type: functional, Homo sapiens
# Procedure, shortened: (§2)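 Human erythroleukemia K562 cells grown in RPMI 1640 with 10% heat-inactivated calf serum, glutamine and penicillin/streptomycin; incubated 5 days with compound, with or without 30 µM guanosine. Hemoglobin expression read by benzidine staining (0.1% benzidine in 0.25% H2O2, equal volume, 5 min, room temperature); 300-400 cells counted for % benzidine-positive. Duplicates; average of three experiments.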
# K562 [3] = assay: Differentiation of K-562 cells at 3.8 uM with coadministration of guanosine; type: functional, Homo sapiens; procedure, shortened: as §2
# K562 [4] = assay: Differentiation of K-562 cells at 19 uM with coadministration of guanosine; type: functional, Homo sapiens; procedure, shortened: as §2
# K562 [5] = assay: Differentiation of K-562 cells at 19 uM with out coadministration of guanosine; type: functional, Homo sapiens; procedure, shortened: as §2
# K562 [6] = assay: Differentiation of K-562 cells at 15 uM with coadministration of guanosine; type: functional, Homo sapiens; procedure, shortened: as §2
# K562 [7] = assay: Differentiation of K-562 cells at 30 uM with out coadministration of guanosine; type: functional, Homo sapiens; procedure, shortened: as §2
# K562 [8] = assay: Differentiation of K-562 cells at 30 uM with coadministration of guanosine; type: functional, Homo sapiens; procedure, shortened: as §2
# K562 [9] = assay: Differentiation of K-562 cells at 15 uM with out coadministration of guanosine; type: functional, Homo sapiens; procedure, shortened: as §2
# K562 [10] = assay: Differentiation of K-562 cells at 7.5 uM with coadministration of guanosine; type: functional, Homo sapiens; procedure, shortened: as §2
# K562 [11] = assay: Differentiation of K-562 cells at 7.5 uM with out coadministration of guanosine; type: functional, Homo sapiens; procedure, shortened: as §2
# K562 [12] = assay: Differentiation of K-562 cells at 60 uM with coadministration of guanosine; type: functional, Homo sapiens; procedure, shortened: as §2
# K562 [13] = assay: Differentiation of K-562 cells at 120 uM with out coadministration of guanosine; type: functional, Homo sapiens; procedure, shortened: as §2
# K562 [14] = assay: Differentiation of K-562 cells at 60 uM with out coadministration of guanosine; type: functional, Homo sapiens; procedure, shortened: as §2
# K562 [15] = assay: Tested for inhibition of growth in human erythroleukemia K-562 cells.; type: functional, cell-based; procedure, shortened: as §1
# K562 [16] = assay: Differentiation of K-562 cells at 120 uM with coadministration of guanosine; type: functional, Homo sapiens; procedure, shortened: as §2
smiles,measurement,setting,value
NC(=O)c1csc([C@@H]2O[C@H](CO)[C@@H](O)[C@H]2O)n1 [TIAZOFURIN],Growth inhibition (% of untreated control),K562 [1],90%
same,Benzidine positive cells,K562 [2],36%
same,Benzidine positive cells,K562 [3],12%
same,Benzidine positive cells,K562 [4],40%
same,Benzidine positive cells,K562 [5],80%
NC(=O)c1csc([C@@H]2O[C@H](COP(=O)(O)CP(=O)(O)OC[C@@H]3O[C@H](n4cnc5c(N)ncnc54)[C@@H](O)[C@H]3O)[C@@H](O)[C@H]2O)n1,Growth inhibition (% of untreated control),K562 [1],90%
same,Benzidine positive cells,K562 [6],23%
same,Benzidine positive cells,K562 [7],85%
same,Benzidine positive cells,K562 [8],30%
same,Benzidine positive cells,K562 [9],34%
NC(=O)c1csc([C@H]2O[C@@H](COP(=O)(O)OP(=O)(O)OC[C@H]3O[C@@H](n4cnc5c(N)ncnc54)[C@H](O)[C@@H]3O)[C@H](O)[C@@H]2O)n1,Growth inhibition (% of untreated control),K562 [1],80%
same,Benzidine positive cells,K562 [6],30%
same,Benzidine positive cells,K562 [10],15%
same,Benzidine positive cells,K562 [11],50%
same,Benzidine positive cells,K562 [9],70%
NC(=O)c1cccc([C@@H]2O[C@H](COP(=O)(O)CP(=O)(O)OC[C@@H]3O[C@H](n4cnc5c(N)ncnc54)[C@@H](O)[C@H]3O)[C@@H](O)[C@H]2O)c1,Growth inhibition (% of untreated control),K562 [1],90%
same,Benzidine positive cells,K562 [12],15%
same,Benzidine positive cells,K562 [13],75%
same,Benzidine positive cells,K562 [14],45%
same,IC50,K562 [15],60 µM
same,Benzidine positive cells,K562 [16],17%
